Tests used:
NCI-H460 = assay: Cytotoxicity against human NCI-H460 cells after 48 hrs by SRB assay; assay type: functional; details: NCI-H460, 48 h
Outline: (§1)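 Cells in 5% FBS/RPMI1640 with 1% gentamicin, plated and grown 24 h, then given serial compound dilutions for 48 h. Fixed with trichloroacetic acid, stained with sulforhodamine B, read by optical density.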

SK-OV-3 = assay: Cytotoxicity against human SKOV3 cells after 48 hrs by SRB assay; assay type: functional; details: SK-OV-3, 48 h; outline: as §1
DU-145 = assay: Cytotoxicity against human DU145 cells after 48 hrs by SRB assay; assay type: functional; details: DU-145, 48 h; outline: as §1
Tubulin (Homo sapiens) [1] = biological target: T1, Tubulin (Homo sapiens) (UniProt P68371+Q9H4B7+P0DPH7+P68366+Q13509+Q71U36+P04350+Q3ZCM7+P07437+P68363+Q9BQE3+Q6PEY2+Q13885+Q9BVA1+Q9BUF5); assay: Displacement of [3H]colchicine from tubulin (unknown origin) at 5 uM after 10 mins by scintillation counting analysis; assay type: protein-complex assay
Outline: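 Mixtures: 1.0 µM tubulin, 5.0 µM [3H]colchicine, 5% DMSO, inhibitor 5.0 µM, with 1.0 M monosodium glutamate pH 6.6, 0.5 mg/mL BSA, 0.1 M glucose-1-phosphate, 1.0 mM MgCl2, 1.0 mM GTP. 10 min at 37 °C, stopped with ice-cold water, filtered on DEAE-cellulose, scintillation counted. Percent inhibition versus no-inhibitor control.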

[2] = Inhibition of bovine brain tubulin polymerization after 20 mins by turbidimetric analysis; set-up: species or system Bos taurus
Outline: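 Bovine brain tubulin 10 µM (1 mg/mL) in 0.8 M monosodium glutamate pH 6.6, 4% DMSO, with varying compound, preincubated 15 min at 30 °C. Chilled, GTP added to 0.4 mM, then temperature jumped 0→30 °C. Turbidity followed at 350 nm for 30 min.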

Tubulin (Homo sapiens) [3] = biological target: T1, Tubulin (Homo sapiens); assay: Displacement of [3H]colchicine from tubulin (unknown origin) at 1 uM after 10 mins by scintillation counting analysis; assay type: protein-complex assay
Outline: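 Tubulin 1.0 µM incubated 10 min at 37 °C with 5.0 µM [3H]colchicine, 5% (v/v) DMSO and inhibitor at 1.0 µM, in 1.0 M monosodium glutamate pH 6.6, 0.5 mg/mL BSA, 0.1 M glucose-1-phosphate, 1.0 mM MgCl2, 1.0 mM GTP. Stopped with ice-cold water, DEAE-cellulose filter stacks, scintillation counting next day; percent inhibition versus no-inhibitor control.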

SMILES | inhibition (Tubulin (Homo sapiens) [1]) | IC50 [2] | GI50 (NCI-H460) | GI50 (SK-OV-3) | GI50 (DU-145) | inhibition (Tubulin (Homo sapiens) [3])
COc1ccc(-c2[nH]c3cc(O)ccc3c2C(=O)c2cc(OC)c(OC)c(OC)c2)cc1O |  | > 20 µM | 2.91 µM | 2.17 µM | 3.4 µM | 
COc1ccc(-c2[nH]c3cc(OC)c(OC)c(OC)c3c2C(=O)c2cc(OC)c(OC)c(OC)c2)cc1O |  | > 20 µM | 41.8 µM | 25.1 µM | 28.3 µM | 
COc1ccc(-c2[nH]c3c(O)c(OC)ccc3c2C(=O)c2cc(OC)c(OC)c(OC)c2)cc1 | 85% | 1 µM | 0.177 µM | 0.264 µM | 0.309 µM | 51%
COc1ccc(-c2[nH]c3c(OC)c(OC)ccc3c2C(=O)c2cc(OC)c(OC)c(OC)c2)cc1O | 67% | 1.1 µM | 0.992 µM | 0.0119 µM | 0.0181 µM | 31%
COc1ccc(/C=C\c2cc(OC)c(OC)c(OC)c2)cc1O [COMBRETASTATIN A4] |  |  | 0.00449 µM | 0.00533 µM | 0.00484 µM | 
COc1ccc2c(C(=O)c3cc([N+](=O)[O-])cc([N+](=O)[O-])c3)c(-c3ccc(OC)c(O)c3)[nH]c2c1 |  | > 20 µM | 4.08 µM | 4.35 µM | 5.52 µM | 

Further lines, with some results ahead:

inhibition (Tubulin (Homo sapiens) [1]) | IC50 [2] | SMILES | GI50 (NCI-H460) | GI50 (SK-OV-3) | GI50 (DU-145) | inhibition (Tubulin (Homo sapiens) [3])
26% | 3.1 µM | COc1ccc2c(C(=O)c3cc(C(F)(F)F)cc(C(F)(F)F)c3)c(-c3ccc(OC)c(O)c3)[nH]c2c1 | 2.86 µM | 1.45 µM | 3.01 µM | 
 | > 20 µM | COc1ccc2c(C(=O)c3ccc(F)cc3)c(-c3ccc(OC)c(O)c3)[nH]c2c1 | 49.6 µM | 15 µM | 10 µM | 
 | > 20 µM | COc1ccc2c(C(=O)c3ccc([N+](=O)[O-])cc3)c(-c3ccc(OC)c(O)c3)[nH]c2c1 | 16.8 µM | 21.1 µM | 8.16 µM | 
21% | 19 µM | COc1ccc2c(C(=O)c3cccc([N+](=O)[O-])c3)c(-c3ccc(OC)c(O)c3)[nH]c2c1 | 15.7 µM | 2.65 µM | 7.11 µM | 
19% | 3.7 µM | COc1ccc2c(C(=O)c3cccc(OC(F)(F)F)c3)c(-c3ccc(OC)c(O)c3)[nH]c2c1 | 3.57 µM | 0.283 µM | 2.99 µM | 
26% | 7.5 µM | COc1ccc2c(C(=O)c3cc(F)c(F)c(F)c3)c(-c3ccc(OC)c(O)c3)[nH]c2c1 | 5.54 µM | 19.8 µM | 10 µM | 
 | > 20 µM | COc1ccc2c(C(=O)c3ccc(OC(F)(F)F)cc3)c(-c3ccc(OC)c(O)c3)[nH]c2c1 | 2.35 µM | 3.05 µM | 3.21 µM | 
